Experimental data: ChEMBL document CHEMBL1145325, “p38 MAP kinase inhibitors. Part 3: SAR on 3,4-dihydropyrimido[4,5-d]pyrimidin-2-ones and 3,4-dihydropyrido[4,3-d]pyrimidin-2-ones” (Bioorg Med Chem Lett, 2006); call rule not given here
pIC50: −log10 of the molar value.

What was measured:
THP-1 [1] = experiment: Inhibition of LPS-stimulated TNFalpha release in human THP1 cells; type: functional, cell-based
Procedure, shortened: (§1)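 THP-1 cells at 2.5 · 10⁶/mL suspended in a PBS-based medium. Compound added in DMSO, then LPS. Incubated 4 h at 37 °C under CO₂. TNF-α in the supernatant measured by sandwich ELISA, with anti-human TNF-α as the capture antibody.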

Homo sapiens [2] = organism: Homo sapiens; experiment: Inhibition of LPS-stimulated TNFalpha release in human whole blood; type: functional, organism-based
[3] = biological target: Mitogen-activated protein kinase 14 (Homo sapiens, UniProt Q16539); experiment: Inhibition of p38alpha
[4] = biological target: Voltage-gated inwardly rectifying potassium channel KCNH2 (Homo sapiens, UniProt Q12809); experiment: Binding affinity to iKr potassium channel
[5] = biological target: Voltage-gated L-type calcium channel (Homo sapiens, UniProt Q13936+Q13698+Q01668+O60840); experiment: Binding affinity to DLZ binding site of calcium channel; type: protein assay
Homo sapiens [6] = organism: Homo sapiens; experiment: Inhibition of LPS-stimulated TNFalpha release in human whole blood upto 15 uM; type: functional, organism-based
[7] = Half life in rat; type: ADME, organism-based; details: in vivo
[8] = Oral bioavailability in rat; type: ADME, organism-based; details: in vivo
THP-1 [9] = experiment: Inhibition of LPS-stimulated TNFalpha release in human THP1 cells upto 15 uM; type: functional, cell-based; procedure, shortened: as §1

Chain of Voltage-gated inwardly rectifying potassium channel KCNH2 (Q12809 whole entry): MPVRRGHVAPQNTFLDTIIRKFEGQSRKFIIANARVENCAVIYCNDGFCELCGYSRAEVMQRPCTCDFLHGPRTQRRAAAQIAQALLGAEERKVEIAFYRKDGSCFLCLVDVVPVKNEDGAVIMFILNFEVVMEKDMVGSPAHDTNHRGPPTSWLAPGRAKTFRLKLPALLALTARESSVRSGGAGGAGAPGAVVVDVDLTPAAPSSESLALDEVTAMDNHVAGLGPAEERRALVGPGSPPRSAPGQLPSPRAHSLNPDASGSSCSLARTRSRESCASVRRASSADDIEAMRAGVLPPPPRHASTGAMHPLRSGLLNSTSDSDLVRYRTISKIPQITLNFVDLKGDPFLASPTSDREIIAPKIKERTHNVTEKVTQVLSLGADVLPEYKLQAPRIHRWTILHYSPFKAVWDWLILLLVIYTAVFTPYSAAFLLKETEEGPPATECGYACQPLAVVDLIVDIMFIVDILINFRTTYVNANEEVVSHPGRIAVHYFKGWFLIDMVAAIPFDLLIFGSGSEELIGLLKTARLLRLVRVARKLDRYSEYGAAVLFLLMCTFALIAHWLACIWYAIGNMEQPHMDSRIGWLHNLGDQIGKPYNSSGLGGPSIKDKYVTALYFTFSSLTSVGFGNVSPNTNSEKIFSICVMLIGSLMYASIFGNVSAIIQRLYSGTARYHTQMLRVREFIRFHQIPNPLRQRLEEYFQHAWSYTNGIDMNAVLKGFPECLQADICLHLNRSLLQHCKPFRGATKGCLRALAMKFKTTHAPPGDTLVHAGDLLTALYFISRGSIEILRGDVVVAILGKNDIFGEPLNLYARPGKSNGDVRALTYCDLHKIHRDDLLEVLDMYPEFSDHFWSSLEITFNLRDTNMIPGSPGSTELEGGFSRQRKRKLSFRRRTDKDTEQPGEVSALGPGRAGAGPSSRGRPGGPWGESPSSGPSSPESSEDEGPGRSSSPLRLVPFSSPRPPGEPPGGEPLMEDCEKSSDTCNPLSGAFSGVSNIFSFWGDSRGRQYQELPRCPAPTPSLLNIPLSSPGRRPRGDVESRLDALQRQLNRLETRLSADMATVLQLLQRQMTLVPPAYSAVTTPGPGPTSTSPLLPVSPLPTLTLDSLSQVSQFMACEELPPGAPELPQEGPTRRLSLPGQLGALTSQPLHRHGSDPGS
Chain of Mitogen-activated protein kinase 14 (Q16539 whole entry): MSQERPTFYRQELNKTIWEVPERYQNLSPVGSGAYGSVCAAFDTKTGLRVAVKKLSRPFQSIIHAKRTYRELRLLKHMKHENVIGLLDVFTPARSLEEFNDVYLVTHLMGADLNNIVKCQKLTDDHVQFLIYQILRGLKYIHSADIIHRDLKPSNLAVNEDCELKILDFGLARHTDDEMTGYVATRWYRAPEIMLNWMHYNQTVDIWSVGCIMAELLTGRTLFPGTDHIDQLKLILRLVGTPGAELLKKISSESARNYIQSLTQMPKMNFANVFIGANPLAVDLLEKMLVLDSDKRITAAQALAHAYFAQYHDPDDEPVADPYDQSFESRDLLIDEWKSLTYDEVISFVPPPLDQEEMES

| SMILES | pIC50 (THP-1 [1]) | pIC50 (Homo sapiens [2]) | pIC50 [3] | Activity [4] [µM] | Activity [5] [µM] | IC50 (Homo sapiens [6]) | half-life [7] [h] | bioavailability [8] [%] | IC50 (THP-1 [9]) |
| --- | --- | --- | --- | --- | --- | --- | --- | --- | --- |
| CC1(C)CC(Nc2nc(-c3ccccc3Cl)c3c(n2)N(c2c(Cl)cccc2Cl)C(=O)NC3)CC(C)(C)N1 | 8.59 | 7.42 | 9.15 | 4.5 | 1.2 |  |  |  |  |
| O=C1NCc2c(-c3ccccc3Cl)cc(O)cc2N1c1c(Cl)cccc1Cl |  |  | 8.70 |  |  |  |  |  |  |
| C[C@@H]1CN(c2nc(-c3ccc(Cl)cc3Cl)c3c(n2)N(c2c(Cl)cccc2Cl)C(=O)NC3)C[C@H](C)O1 | 6.30 |  | 8.70 | 5 | 6 | Not Active |  |  |  |
| CN(C)CCOc1nc(-c2ccccc2Cl)c2c(n1)N(c1c(Cl)cccc1Cl)C(=O)NC2 | 7.68 | 6.60 | 8.38 | 10 | 8.8 |  |  |  |  |
| CN(C)CCN1CCN(c2nc(-c3ccccc3Cl)c3c(n2)N(c2c(Cl)cccc2Cl)C(=O)NC3)CC1 | 8.64 | 7.00 | 9.30 | 3.8 | 1.7 |  |  |  |  |
| O=C1NCc2c(-c3ccccc3Cl)nc(NC3CN4CCC3CC4)nc2N1c1c(Cl)cccc1Cl (stereo not drawn) | 7.47 | 6.44 | 8.92 | 5.8 | 1.3 |  |  |  |  |
| CC(C)N1CCC(c2cc(-c3ccc(F)cc3F)c3c(c2)N(c2c(Cl)cccc2Cl)C(=O)NC3)CC1 |  | 7.70 | 9.70 |  |  |  |  |  |  |
| CC(C)N1CCC(c2cc3c(c(-c4ccccc4Cl)n2)CNC(=O)N3c2c(Cl)cccc2Cl)CC1 |  |  |  |  |  |  | 2.1 | 18 |  |
| CSc1nc(-c2ccccc2Cl)c2c(n1)N(c1c(Cl)cccc1Cl)C(=O)NC2 | 6.15 |  | 8.00 |  | 6 | Not Active |  |  |  |
| CN1C2CCC1CC(Nc1nc(-c3ccccc3Cl)c3c(n1)N(c1c(Cl)cccc1Cl)C(=O)NC3)C2 (stereo not drawn) | 8.59 | 7.77 | 9.30 | 8.9 | 2.2 |  |  |  |  |
| Nc1nc(-c2ccccc2Cl)c2c(n1)N(c1c(Cl)cccc1Cl)C(=O)NC2 | 7.09 | 5.70 | 8.28 |  | 9.2 |  | 1.1 | 100 |  |
| CS(=O)(=O)c1nc(-c2ccccc2Cl)c2c(n1)N(c1c(Cl)cccc1Cl)C(=O)NC2 | 6.30 |  | 8.38 | 9 | > 10 | Not Active |  |  |  |
| CN(C)CCN1CCN(c2nc(-c3ccc(Cl)cc3Cl)c3c(n2)N(c2c(Cl)cccc2Cl)C(=O)NC3)CC1 | 7.66 | 7.38 | 9.00 |  | 0.22 |  |  | 3 |  |
| CN(C)CCNc1nc(-c2ccc(Cl)cc2Cl)c2c(n1)N(c1c(Cl)cccc1Cl)C(=O)NC2 | 7.70 | 7.49 | 8.25 | 0.5 | 1 |  |  |  |  |
| COCCNc1nc(-c2ccc(Cl)cc2Cl)c2c(n1)N(c1c(Cl)cccc1Cl)C(=O)NC2 | 7.01 | 6.57 | 8.70 | 3 | > 10 |  |  |  |  |
| O=C1NCc2c(-c3ccccc3Cl)nc(O)nc2N1c1c(Cl)cccc1Cl | 6.77 |  | 8.40 | 4.6 | 7 | Not Active |  |  |  |
| CC(C)Nc1nc(-c2ccccc2Cl)c2c(n1)N(c1c(Cl)cccc1Cl)C(=O)NC2 | 7.42 |  | 8.96 | 4.5 | 10 | Not Active |  |  |  |
| O=C1NCc2c(-c3ccccc3Cl)nc(N3CCc4[nH]ncc4C3)nc2N1c1c(Cl)cccc1Cl | 7.55 | 6.30 | 8.72 | 10 | > 30 |  |  |  |  |
| CC(C)(C)CNc1nc(-c2ccccc2Cl)c2c(n1)N(c1c(Cl)cccc1Cl)C(=O)NC2 | 7.68 | 6.00 | 9.10 | 10 | > 30 |  |  |  |  |
| O=C1NCc2c(-c3ccccc3Cl)nc(NN3CCOCC3)nc2N1c1c(Cl)cccc1Cl | 7.00 | 6.00 | 8.40 | 6.9 | 7 |  |  |  |  |
| O=C1NCc2c(-c3ccc(F)cc3F)cc(C3CCNCC3)cc2N1c1c(Cl)cccc1Cl |  | 8.00 |  |  |  |  |  |  |  |
| CC(C)N1CCC(Nc2nc(-c3ccccc3Cl)c3c(n2)N(c2c(Cl)cccc2Cl)C(=O)NC3)CC1 | 9.00 | 7.82 | 9.22 | 6.4 | 3.3 |  | 2 | 24 |  |
| O=C1NCc2c(-c3ccccc3Cl)nc(N3CCOCC3)nc2N1c1c(Cl)cccc1Cl | 6.30 |  | 8.70 |  | 6 | Not Active |  |  |  |
| CC(C)N1CCN(c2nc(-c3ccc(Cl)cc3Cl)c3c(n2)N(c2c(Cl)cccc2Cl)C(=O)NC3)CC1 | 6.48 | 5.71 | 7.70 | 0.2 | 0.7 |  |  |  |  |
| Nc1cc(-c2ccccc2Cl)c2c(c1)N(c1c(Cl)cccc1Cl)C(=O)NC2 |  |  | 8.22 |  |  |  |  |  |  |
| CNc1nc(-c2ccccc2Cl)c2c(n1)N(c1c(Cl)cccc1Cl)C(=O)NC2 | 7.66 | 6.07 | 8.70 | 6.4 | 10 |  |  |  |  |
| CN(C)c1nc(-c2ccccc2Cl)c2c(n1)N(c1c(Cl)cccc1Cl)C(=O)NC2 |  |  | 8.52 | 6 | > 10 | Not Active |  |  | Not Active |
